# Hits are enriched below; roughly 4% of the tested compounds scored in any of these assays.
# SIRT5 inh = blocks human SIRT5 desuccinylation of peptide. Purified SirT5, succinyl-peptide AMC, trypsin-coupled fluorescence. inhibition, % at 15 µM. actives 1.1% (n = 330,000). AID 652115; in the data active means inhibition above about 15%; inconclusive means no clear call, values can overlap the other calls
# E-sel inducer = induces E-selectin expression in human endothelial cells | P16581 | activation, % at 7.58 µM | AID 686992 | HUVEC E-selectin immunofluorescence imaging; normalized: neutral wells 0, TNF-alpha wells 100 | actives 0.37% (n = 260,000);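 active means mean E-selectin-positive cell signal at least 10% of the positive control, reached in at least 60% of replicates, without over 20% cell loss; inconclusive means no rule given, readout overlaps actives, possibly toxicity-flagged; inactive means the rest, including those meeting only one limit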
# Target sequence (P16581 whole entry, looked up): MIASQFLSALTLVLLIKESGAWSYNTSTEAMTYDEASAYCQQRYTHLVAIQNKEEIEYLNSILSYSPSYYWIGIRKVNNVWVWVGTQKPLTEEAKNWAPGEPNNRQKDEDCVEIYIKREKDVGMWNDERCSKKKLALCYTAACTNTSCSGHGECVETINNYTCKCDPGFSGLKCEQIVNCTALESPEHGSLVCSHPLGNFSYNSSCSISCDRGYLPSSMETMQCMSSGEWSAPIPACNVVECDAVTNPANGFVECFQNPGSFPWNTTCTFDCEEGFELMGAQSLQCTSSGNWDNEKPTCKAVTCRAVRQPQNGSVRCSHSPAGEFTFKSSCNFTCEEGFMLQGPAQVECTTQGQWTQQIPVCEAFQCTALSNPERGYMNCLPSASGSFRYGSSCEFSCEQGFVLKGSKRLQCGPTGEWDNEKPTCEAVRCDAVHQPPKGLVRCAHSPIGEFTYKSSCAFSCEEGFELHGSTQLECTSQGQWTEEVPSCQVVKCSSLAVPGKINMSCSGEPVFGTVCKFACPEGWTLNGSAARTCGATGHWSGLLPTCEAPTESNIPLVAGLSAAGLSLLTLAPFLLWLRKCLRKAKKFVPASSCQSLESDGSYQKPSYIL
#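 Read-out: % PE-positive cells | Test system: HUVEC | Doses: One compound dose added by pin transfer | Buffer or medium: EGM-2 over gelatin coat | Signal: Immunofluorescence imaging | Benchmarks: TNF-alpha, DMSO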
# FN deposition inh = fibronectin deposition inhibition; AID 743247; actives 0.086% (n = 350,000); AH1F fibroblasts, Alexa488-fibronectin deposition fluorescence, overnight; inhibition, % at 12.6 µM;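 active means mean inhibition across replicates of 30% or more, regardless of how many single replicates reach that level; inconclusive means mean under 30% yet at least half of replicates reach 30%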;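 further: positive control wells lacked labelled fibronectin entirely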
#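 Schedule: 1 h cell adhesion before compound, then overnight fibronectin incubation; test system: AH1F fibroblast monolayer depositing Alexa488-labelled fibronectin into matrix; quantity: 10000 AH1F cells per well; probe or stimulus: fluorescent fibronectin at 24 nM final; signal: fluorescence, ex 485 nm, em 525 nm; evaluation: percent inhibition as loss of matrix-bound fibronectin fluorescence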
# rRNA inh HTS = inhibitors of bacterial rRNA selective over humanized ribosomes; E. coli WT GFP vs humanized-ribosome RFP mutants, fluorescence, 24 h; hits give low values; DMSO median 0, no signal -100; actives 1.6% (n = 350,000); GFP signal change (wild-type ribosome), % (no concentration beside the values);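 active means significant combined selectivity score with lowered wild-type GFP, culture density cut under 30%, mutant RFP and density less affected; inactive means any of these conditions unmet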
# FGF22 binding = shifts melting point of recombinant human FGF22; AID 651658; recombinant FGF22 thermal shift, SYPRO orange fluorescence; percent of sucrose octasulfate shift, DMSO zero; activity (Tm shift, normalised), % at 9.99 µM; actives 1.5% (n = 340,000); Q9HCT0;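 active means mean Tm shift, scaled 0 neutral to 100 positive control, at about 1.3% or above, every replicate too, limit read from the data; inconclusive means no clear call, values can overlap the other calls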
# Statin myotox sup = protects C2C12 myotubes from simvastatin toxicity. ATP luminescence, 48 h; scaled: DMSO 0, geranylgeraniol control 100. rescue of ATP level, % at 7.49 µM. actives 0.78% (n = 330,000). AID 602340;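 active means mean ATP rescue above about 67%, or every replicate alone reaching that limit, limit read from the data, passing the limit was not always enough; inconclusive means no clear call, values can overlap the other calls; inactive means mean under the limit and some replicate under it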;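 further: myotubes were challenged with 10 µM simvastatin during compound exposure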
# HepG2 tox = HepG2 cell cytotoxicity | shares compounds with rRNA inh HTS | HepG2 viability, ATP luminescence, 72 h | activity change, negative = cytotoxicity, unspecified at 26 µM | 30 tested, under 10 active | AID 743480;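 active means compounds whose fitted half-maximal signal-loss concentration is at most twice their highest valid dose; inconclusive means flat curve with 30 to 70% signal loss, or poor fit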
# AID977621 = growth inhibition of wild-type GFP E. coli, dose response, H69 mutant RFP, cherry-pick | shares compounds with rRNA inh HTS | 1,900 tested, under 10 active | E. coli wild-type GFP strain growth, fluorescence, 24 h | activity change, negative = inhibition at 50 µM | AID 977621;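 active means Wild-type ribosome reporter drop at least double the humanized mutant ribosome reporter drop, growth loss under a set limit; inconclusive means no clear call, values can overlap the other calls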;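 further: wild-type GFP and H69 mutant RFP strains grown together 50/50 in each well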
# AID977628 = growth of wild-type and h24-humanized E. coli strains – h24 mutant RFP vs wild-type GFP, cherry-pick, dose response | shares compounds with rRNA inh HTS | E. coli WT GFP strain growth, fluorescence, 24 h | activity change, negative = inhibition at 50 µM | 1,900 tested, under 10 active;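 active means compound lowering the normal-ribosome reporter at least twice as much as the humanized-ribosome reporter, growth loss under a set limit; inconclusive means no clear call, values can overlap the other calls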;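 further: wild-type GFP and h24 humanized RFP strains co-cultured 1 to 1 per well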
# * marks the source's active call; other numbers are inactive results; ? = inconclusive; / = no result given.
SMILES,SIRT5 inh,E-sel inducer,FN deposition inh,rRNA inh HTS,FGF22 binding,Statin myotox sup,AID977621,AID977628,others
O=C(Cn1cc(COc2c(F)c(F)cc(F)c2F)nn1)c1ccc(O)cc1,0,-1,-3,-18*,0,8,?,/,
S=C1SCN(Cc2cccnc2)CN1Cc1cccnc1,-3,/,-3,-29*,0,/,-15,-22,
CCNc1nc(NC(C)(C)C)nc(N(CC)n2cnnc2)n1,/,/,5,/,/,-3,/,/,
C[C@H]1CCCCO[C@@H](CN(C)S(=O)(=O)c2cccs2)[C@@H](C)CN([C@@H](C)CO)C(=O)c2cc(N(C)C)ccc2O1,/,0,/,-6,/,-22,/,/,
COc1cc(OC)cc(C(=O)Nc2ccc(C(=O)Nc3ccccc3OC)cc2)c1,0,0,1,-22*,0,-8,0.97,?,
O=C(NC[C@H]1CC[C@@H]2[C@@H](CN2Cc2cccc(Cl)c2)O1)C1CC1,-4,/,/,/,/,/,/,/,
O=S(=O)(Nc1ccc(-c2cnco2)cc1)c1ccccc1,-2,7,-4,-25*,0,/,-11,/,
COc1ccc(CN2CC3(CCN(C(C)=O)CC3)c3c(n(C)c4cc(OC)ccc34)[C@H]2CO)cc1,/,/,/,2,/,/,/,/,
COC(=O)c1cc2c(c3c4cc(F)ccc4n(S(=O)(=O)c4ccccc4)c13)C(=O)N(Cc1ccco1)C2,/,0,-1,-18*,0,/,-2.1,?,
COc1cccc(CNC(=O)CCSCc2ccccc2F)c1,-2,5,-5,-29*,0,/,-11,/,
O=C(O)c1cc([N+](=O)[O-])ccc1NCc1ccccc1,3,0,-1,-25*,0,/,/,/,HepG2 tox=13
CCOC(=O)[C@]12CCC=C1N(Cc1ccccc1)C(=O)[C@H](CC(=O)NCc1cccs1)C2,/,0,13,-15,0,/,/,/,
C[C@@H]1CN([C@H](C)CO)S(=O)(=O)c2ccc(C3=CCCC3)cc2O[C@@H]1CN(C)C(=O)C1CC1,/,0,-5,-1,/,-31,/,/,
C[C@H](CO)N1C[C@H](C)[C@@H](CN(C)Cc2ccncc2)Oc2c(NS(C)(=O)=O)cccc2C1=O,0,9,/,1,-1,-4,/,/,
COc1ccc(CC(=O)Nc2cc(S(=O)(=O)Nc3ccc(OC)cc3)ccc2OC)cc1,-6,/,4,-18*,0,-20,-15,-17,
Cc1noc(C)c1NC(=O)Nc1ccc2c(c1)C(=O)N([C@H](C)CO)C[C@H](C)[C@H](CN(C)C(=O)Nc1ccc3c(c1)OCO3)OCCCC[C@H](C)O2,-4,0,-17,0,0,/,-1.4,12,
COc1ccc2sc(N3C(=O)CC(Cc4cccc(C)c4)C3=O)nc2c1 (stereo not given),1,/,/,-33*,0,9,/,?,
Cc1cc(C)n(CC(O)COc2ccc3ccccc3c2)n1 (stereo not given),/,1,4,-29*,0,/,-16,/,
CS(=O)(=O)NCCSc1cc(C(F)(F)F)nc2ccccc12,2,1,11,-20*,0,-1,/,?,
Cc1ccc(-n2nnnc2CNC(=O)c2ccc(Br)o2)cc1C,6,1,23,-4,0,-5,/,/,
Brc1ccc(-c2nc3c4ccccc4ccn3c2Cc2ccccc2)cc1,-2,1,5,-22*,0,-14,9.1,0.43,
COc1ccc(NC(=O)N(C)C[C@@H]2Oc3ccc(N(C)C)cc3CC(=O)N([C@H](C)CO)C[C@@H]2C)cc1,0,-4,/,2,1,-10,/,/,
Cc1noc(C)c1NC(=O)Nc1ccc2c(c1)C(=O)N([C@H](C)CO)C[C@H](C)[C@@H](CN(C)Cc1ccc(C(F)(F)F)cc1)OCCCC[C@H](C)O2,14,0,/,-3,0,/,/,/,
COc1cc(-c2cc3nc(NCCc4ccncc4)ccn3n2)cc(OC)c1OC,-5,0,-20,-18*,0,-26,/,?,
COCC(=O)Nc1ccc2c(c1)C(=O)N(C)C[C@@H](OC)[C@H](C)CN(C(=O)Cc1ccccn1)[C@@H](C)CO2,0,0,2,1,0,-3,/,/,
SMILES,SIRT5 inh,E-sel inducer,FN deposition inh,rRNA inh HTS,FGF22 binding,Statin myotox sup,AID977621,AID977628,others
COc1ccc(-c2csc(NC(=O)c3ccccc3S(C)(=O)=O)n2)cc1,-3,0,-2,-36*,0,/,-6.3,?,
COC(=O)c1cc2ccccc2n1S(=O)(=O)c1ccccc1,1,0,-5,-32*,0,2,-1.5,-10,
Cc1ccc(S(=O)(=O)N2CC[C@H]3[C@H](CO)Nc4ccc(Br)cc4[C@H]32)cc1,1,-1,7,-25*,0,32,/,?,HepG2 tox=24
CN1CCN(C(=O)c2cc3nc(-c4ccco4)cc(C(F)(F)F)n3n2)CC1,-4,/,/,-27*,0,/,-9.9,-4.4,
O=C(COC(=O)c1nc(Cl)ccc1Cl)NNC(=O)c1ccccc1,-3,/,4,8,/,11,/,/,
COc1ccc(-c2nnc(N(C)C(=O)c3ccco3)s2)cc1OC,0,/,-3,4,0,23,/,/,
CCOC(=O)c1cccc(OS(=O)(=O)Cc2ccccc2)c1,1,0,-2,-26*,0,19,-9.1,/,
CC(C)C[C@H]1COc2cc(Br)ccc2S(=O)(=O)N1,2,-1,2,-22*,0,18,0.022,?,
Cc1noc(C)c1NC(=O)N(C)C[C@@H]1OCCCC[C@@H](C)Oc2ccc(N(C)C)cc2C(=O)N([C@H](C)CO)C[C@@H]1C,/,0,/,4,/,13,/,/,
O=C(Nc1ccc(F)cc1)N1CCCCN2[C@@H](CO)[C@H](c3ccc(-c4ccncc4)cc3)[C@@H]2C1,-2,0,/,-20*,0,/,-9.3,/,
C[C@H]1CN([C@@H](C)CO)C(=O)c2cc(-c3ccccc3F)cnc2O[C@H]1CN(C)Cc1ccccc1,-3,0,15,2,0,-41,/,/,

# Screens (PubChem BioAssay)
